Assay results: ChEMBL document CHEMBL1150800, “Multiple-dose escalation study of the safety, pharmacokinetics, and biologic activity of oral AMD070, a selective CXCR4 receptor inhibitor, in human subjects” (Antimicrob Agents Chemother, 2007)
In brackets after ≈: the same amount, converted by molar mass.

Legend:
[1] = Drug level in fasting healthy human at 200 mg, po administered every 12 hrs measured after 72 hrs; format: ADME, organism-based; details: in vivo, read-out: Drug uptake
Summary of the method: (§1)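 Six healthy men per cohort dosed orally q12h for seven doses. Morning doses given after 8-h fast, with fasting until 1 h post-dose. After the final dose (72 h after the first) plasma was sampled predose and 0.5–24 h. Validated HPLC-MS/MS assay. Noncompartmental parameters (log-linear trapezoidal AUC) from all time points, summarized per cohort.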

[2] = Tmax in fasting healthy human at 200 mg, po administered as single dose; format: ADME, organism-based; details: in vivo
Summary of the method: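 Healthy male volunteers (cohort C, n=3) took one oral dose after an 8-h overnight fast and kept fasting to 1 h post-dose. Drug was measured by validated HPLC-MS/MS (positive electrospray), and Tmax was taken by noncompartmental analysis of individual curves.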

Homo sapiens [3] = test: Half life in fasting healthy human at 400 mg, po administered as single dose after 12 hrs; format: ADME, organism-based; details: in vivo
Summary of the method: (§2)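 Healthy male volunteers, three per cohort, one oral dose after 8-h overnight fast, fasting kept until 1 h post-dose. Plasma sampled predose and at 0.5, 1, 1.5, 2, 3, 4, 6, 8, 12, 16, 20, 24 h. Levels by validated HPLC-MS/MS (liquid-liquid extraction, positive-ion electrospray). Noncompartmental analysis, log-linear trapezoidal AUC, summarized per cohort.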

[4] = Cmax in fasting healthy human at 400 mg, po administered as single dose; format: ADME, organism-based; design: dose 400 mg, route oral; details: in vivo; summary of the method: as §2
[5] = Drug level in fasting healthy human at 400 mg, po administered every 12 hrs measured after 72 hrs; format: ADME, organism-based; details: in vivo, read-out: Drug uptake; summary of the method: as §1
[6] = Tmax in fasting healthy human at 50 mg, po administered as single dose; format: ADME, organism-based; details: in vivo
Summary of the method: (§3)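 Healthy male volunteers, three per cohort, took one oral dose after an 8-h overnight fast and stayed fasting until 1 h post-dose. Tmax came from per-subject noncompartmental analysis, summarized by cohort.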

Homo sapiens [7] = test: Half life in fasting healthy human at 400 mg, po administered every 12 hrs; format: ADME, organism-based; details: in vivo; summary of the method: as §1
[8] = Drug level in fasting healthy human at 400 mg, po administered as single dose after 12 hrs; format: ADME, organism-based; details: in vivo, read-out: Drug uptake; summary of the method: as §2
[9] = Terminal half life in rat; format: ADME, organism-based; details: in vivo
Homo sapiens [10] = test: Decrease in CD4 cell count in fasting healthy human at 100 mg, po administered every 12 hrs measured after 24 hrs relative to baseline; format: functional; design: scale not given: the % may be the effect or the level left
Summary of the method: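 CD4+ counts drawn before the first dose and at 2, 4, 6, 8 and 24 h after the final (seventh) q12h oral dose in fasting healthy men. Each post-dose value divided by the baseline value to give a ratio. Deviation from no effect tested by Wilcoxon rank sum, dose trend by Jonckheere-Terpstra.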

[11] = Cmax in fasting healthy human at 200 mg, po administered every 12 hrs; format: ADME, organism-based; design: dose 200 mg, route oral; details: in vivo; summary of the method: as §1
[12] = Half life in dog; format: ADME, organism-based, Canis lupus familiaris; details: in vivo
[13] = Tmax in fasting healthy human at 400 mg, po administered as single dose; format: ADME, organism-based; details: in vivo; summary of the method: as §3
[14] = Tmax in fasting healthy human at 100 mg, po administered as single dose; format: ADME, organism-based; details: in vivo; summary of the method: as §2
Homo sapiens [15] = test: Apparent volume of distribution in fasting healthy human at 50 mg, po administered as single dose after 12 hrs; format: ADME, organism-based; details: in vivo; summary of the method: as §2
[16] = tested on: Human immunodeficiency virus 1; test: Antiviral activity against HIV1 NL4.3 in human MT4 cells; format: functional, organism-based; details: Human immunodeficiency virus 1, MT4
Homo sapiens [17] = test: AUC ( 0 to infinity) in fasting healthy human at 100 mg, po administered as single dose after 12 hrs; format: ADME, organism-based, Plasma; design: dose 100 mg, route oral, time infinity; details: in vivo; summary of the method: as §2
Homo sapiens [18] = test: Apparent volume of distribution in fasting healthy human at 200 mg, po administered as single dose after 12 hrs; format: ADME, organism-based; details: in vivo; summary of the method: as §2
[19] = Cmax in fasting healthy human at 200 mg, po administered as single dose; format: ADME, organism-based; design: dose 200 mg, route oral; details: in vivo; summary of the method: as §2
[20] = Oral bioavailability in dog; format: ADME, organism-based, Canis lupus familiaris; details: in vivo
[21] = Terminal half life in dog; format: ADME, organism-based, Canis lupus familiaris; details: in vivo
Homo sapiens [22] = test: Apparent volume of distribution in fasting healthy human at 200 mg, po administered every 12 hrs; format: ADME, organism-based; details: in vivo; summary of the method: as §1
Homo sapiens [23] = test: Apparent volume of distribution in fasting healthy human at 400 mg, po administered as single dose after 12 hrs; format: ADME, organism-based; details: in vivo; summary of the method: as §2
[24] = Cmax in fasting healthy human at 50 mg, po administered as single dose; format: ADME, organism-based; design: dose 50 mg, route oral; details: in vivo; summary of the method: as §2
[25] = Cmax in fasting healthy human at 400 mg, po administered every 12 hrs; format: ADME, organism-based; design: dose 400 mg, route oral; details: in vivo; summary of the method: as §1
[26] = Cmax in fasting healthy human at 100 mg, po administered as single dose; format: ADME, organism-based; design: dose 100 mg, route oral; details: in vivo; summary of the method: as §2
[27] = Drug level in fasting healthy human at 100 mg, po administered every 12 hrs measured after 72 hrs; format: ADME, organism-based; details: in vivo, read-out: Drug uptake; summary of the method: as §1

concentration at 72 h [1]: 31 ng/mL | Tmax [2]: 1 h | t1/2 (Homo sapiens [3]): 11.2 h | Cmax [4]: 1400 ng/mL | concentration at 72 h [5]: 122 ng/mL | Tmax [6]: 1.5 h | t1/2 (Homo sapiens [7]): 12 h | concentration at 12 h [8]: 44.6 ng/mL | half-life [9]: 10 h | Cmax [11]: 793 ng/mL | half-life [12]: 0.7 h | Tmax [13]: 1.5 h | Tmax [14]: 1.5 h | Vd (Homo sapiens [15]): 3620 L | EC90 [16]: 0.044 µg/mL (≈ 0.126 µM) | IC50 [16]: 0.0023 µg/mL (≈ 0.00658 µM) | AUC (Homo sapiens [17]): 358 ng·h/mL | Vd (Homo sapiens [18]): 2152 L | Cmax [19]: 995 ng/mL | bioavailability [20]: 80% | half-life [21]: 10 h | Vd (Homo sapiens [22]): 1923 L | Vd (Homo sapiens [23]): 918 L | Cmax [24]: 159 ng/mL | Cmax [25]: 2300 ng/mL | Cmax [26]: 276 ng/mL | concentration at 72 h [27]: 6.8 ng/mL
Compound: NCCCCN(Cc1nc2ccccc2[nH]1)[C@H]1CCCc2cccnc21 [MAVORIXAFOR]
Activity (Homo sapiens [10]): 80%
